Experimental data as given in publication PMC2606940 (The Journal of General Physiology, 2009).
Where a chain is given by its changes, count along the chain named. Like-named read-outs stand apart in the source and are kept apart here.

Tests used:
Assay type in all cases: cell-based
[1] = target: T1, CLC-0 E166C/E127Q mutant (E127Q/K519) (Torpedo marmorata, UniProt P21564, C212S/E127Q/E166C); conditions: for IC50: read-out: Apparent affinity (K1/2)
T1 sequence (P21564 1-805 E127Q/E166C/C212S): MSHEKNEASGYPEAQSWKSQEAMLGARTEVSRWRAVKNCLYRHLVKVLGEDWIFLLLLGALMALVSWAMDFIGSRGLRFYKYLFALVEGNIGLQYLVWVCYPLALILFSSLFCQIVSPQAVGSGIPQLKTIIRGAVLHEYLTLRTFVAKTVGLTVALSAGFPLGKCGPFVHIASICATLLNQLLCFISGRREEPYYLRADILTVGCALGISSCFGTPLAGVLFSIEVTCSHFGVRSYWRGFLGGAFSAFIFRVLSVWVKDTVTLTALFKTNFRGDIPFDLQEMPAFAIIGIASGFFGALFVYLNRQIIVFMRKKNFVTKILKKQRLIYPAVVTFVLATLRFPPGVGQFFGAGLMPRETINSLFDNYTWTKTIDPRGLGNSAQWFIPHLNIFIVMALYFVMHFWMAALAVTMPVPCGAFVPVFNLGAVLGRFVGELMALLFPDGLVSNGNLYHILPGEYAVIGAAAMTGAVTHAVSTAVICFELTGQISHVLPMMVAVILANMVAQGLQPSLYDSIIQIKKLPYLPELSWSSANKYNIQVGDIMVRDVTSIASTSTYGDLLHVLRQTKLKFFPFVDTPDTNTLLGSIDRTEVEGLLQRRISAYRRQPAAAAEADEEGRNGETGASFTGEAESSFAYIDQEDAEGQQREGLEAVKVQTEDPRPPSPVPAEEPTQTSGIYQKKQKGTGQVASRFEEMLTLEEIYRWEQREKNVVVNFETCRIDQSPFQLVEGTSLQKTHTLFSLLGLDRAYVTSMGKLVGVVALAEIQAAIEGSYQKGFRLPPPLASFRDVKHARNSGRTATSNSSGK
Outline: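 CLC-0 mutants in the C212S background were transfected into HEK293 cells with lipofectamine and recorded 1–3 d later as excised inside-out patches. Both sides held 130 mM NaCl, 5 mM MgCl2, 10 mM HEPES and 1 mM EGTA, pH 7.4. CPA was perfused continuously onto the cytoplasmic face. Steady-state current over the last 10 ms was normalized to bracketing blocker-free controls and fitted to a Langmuir function for K1/2. Values are mean ± SEM of ~4–6 patches.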

[2] = target: T2, CLC-0 E166A mutant (Torpedo marmorata, UniProt P21564, C212S/E166A); experiment: Single-channel recordings, channels expressed in Xenopus oocytes; conditions: 0.1 mM CPA cytoplasmic side; −100 mV
T2 sequence (P21564 1-805 E166A/C212S): T1 sequence (P21564 1-805 E127Q/E166C/C212S) with Q127E, C166A
Outline: (§1)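 Single channels were expressed in Xenopus oocytes from cRNA made from a pBluescript construct. Currents were recorded at −100 mV with cytoplasmic CPA at 100 μM, filtered at 200 Hz (four-pole Bessel) and digitized at 1 kHz. Average dwell time of nonconducting events was analysed from the single-channel traces.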

[3] = target: T3, CLC-0 E166Q mutant (Torpedo marmorata, UniProt P21564, C212S/E166Q); experiment: as above; conditions: 0.1 mM CPA; −100 mV
T3 sequence (P21564 1-805 E166Q/C212S): T1 sequence (P21564 1-805 E127Q/E166C/C212S) with Q127E, C166Q
Outline: as §1

## O=C(O)COc1ccc(Cl)cc1 [CPA, p-chlorophenoxy acetate]
[1]; −40 mV
  IC50: 491 ± 58 µM
[1]; −60 mV
  IC50: 228 ± 23 µM
[1]; −80 mV
  IC50: 113 ± 10 µM
[1]; −100 mV
  IC50: 57 ± 4 µM
[1]; −120 mV
  IC50: 33 ± 3 µM
[1]; −140 mV
  IC50: 21 ± 2 µM
[1]; −160 mV
  IC50: 15 ± 2 µM
  apparent koff: 17.9 s⁻¹
  apparent kon: 760000 M⁻¹ s⁻¹
[2]
  averaged time of nonconducting (blocked) events: ~55 ms
[3]
  long blocked state in single-channel trace: absent
